Assay [1] addresses Cathepsin S (Homo sapiens, UniProt P25774). Kind of assay: Inhibition of human cathepsin S using Z-LR-AMC as substrate after 30 mins by spectromicrofluorimetric method. Summed up:
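Cathepsin S (0.5 nM) preincubated 30 min at 37 °C with inhibitor (0-250 nM) in 0.1 M sodium acetate pH 5.5 containing 2 mM DTT and 0.01% Brij35. Residual activity read with Z-LR-AMC at 2.5, 5 and 10 µM, fluorescence ex 350/em 460 nm. IC50 averaged from slopes. Triplicate, repeated three times.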

In assay [2] the target is T1, Cathepsin K (Homo sapiens, UniProt P43235).
T1 sequence (P43235 whole entry): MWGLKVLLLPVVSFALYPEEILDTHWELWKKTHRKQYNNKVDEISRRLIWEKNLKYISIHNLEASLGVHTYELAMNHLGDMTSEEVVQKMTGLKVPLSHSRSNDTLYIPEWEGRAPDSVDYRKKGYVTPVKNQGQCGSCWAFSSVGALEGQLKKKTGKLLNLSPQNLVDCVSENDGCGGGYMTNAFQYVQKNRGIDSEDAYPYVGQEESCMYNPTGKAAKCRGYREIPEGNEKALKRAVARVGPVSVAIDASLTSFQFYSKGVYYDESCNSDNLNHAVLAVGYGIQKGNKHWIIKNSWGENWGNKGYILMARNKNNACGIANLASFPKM
Kind of assay: Inhibition of human cathepsin K expressed in Pichia pastoris using Z-Phe-Arg-AMC as substrate after 30 mins by spectromicrofluorimetric method. The method in brief: (§1)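 Enzyme (0.5 nM) preincubated 30 min at 37 °C with inhibitor (0-250 nM) in 0.1 M sodium acetate pH 5.5, 2 mM DTT, 0.01% Brij35. Residual activity on Z-Phe-Arg-AMC at 2.5, 5 and 10 µM, fluorescence ex 350/em 460 nm. IC50 averaged from slopes. Triplicate, repeated three times.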

For assay [3], the target named is Procathepsin L (Homo sapiens, UniProt P07711). Briefly: Inhibition of human cathepsin L using Z-Phe-Arg-AMC as substrate after 30 mins by spectromicrofluorimetric method. Summed up:
as §1

For assay [4], the target named is Cathepsin B (Homo sapiens, UniProt P07858). Briefly: Inhibition of human cathepsin B using Z-Phe-Arg-AMC as substrate after 30 mins by spectromicrofluorimetric method. Summed up:
as §1

Chain of Cathepsin S (P25774 whole entry): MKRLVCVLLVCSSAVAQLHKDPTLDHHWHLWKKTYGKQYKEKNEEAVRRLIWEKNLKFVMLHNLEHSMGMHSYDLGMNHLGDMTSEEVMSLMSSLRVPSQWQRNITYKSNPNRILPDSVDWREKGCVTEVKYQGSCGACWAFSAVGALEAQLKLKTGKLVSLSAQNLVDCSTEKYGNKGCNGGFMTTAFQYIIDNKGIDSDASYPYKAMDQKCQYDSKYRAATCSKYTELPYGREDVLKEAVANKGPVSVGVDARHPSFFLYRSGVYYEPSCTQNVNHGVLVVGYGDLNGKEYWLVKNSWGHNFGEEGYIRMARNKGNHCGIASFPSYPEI
Chain of Procathepsin L (P07711 whole entry): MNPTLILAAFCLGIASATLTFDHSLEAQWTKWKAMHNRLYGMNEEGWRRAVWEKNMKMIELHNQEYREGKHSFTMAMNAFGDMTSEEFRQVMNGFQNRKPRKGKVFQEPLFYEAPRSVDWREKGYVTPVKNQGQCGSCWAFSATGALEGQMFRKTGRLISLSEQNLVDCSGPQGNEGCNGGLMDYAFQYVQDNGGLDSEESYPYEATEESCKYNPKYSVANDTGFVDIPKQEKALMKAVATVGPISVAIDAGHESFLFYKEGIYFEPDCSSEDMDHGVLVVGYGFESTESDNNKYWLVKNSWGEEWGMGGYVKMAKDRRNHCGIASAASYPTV

For `N#Cc1nc(Nc2ccc([N+](=O)[O-])cc2)nc(NC2CCCCC2)n1`, the IC50 in assay [1] turned out to be 90 nM; in assay [2], 17 nM; in assay [3] it was 136 nM.

For `N#Cc1nc(NC[C@H](O)c2ccccc2)nc(NC2CCCCC2)n1`, the IC50 in assay [1] came to 23 nM; in assay [2], 70 nM.

Consider `N#Cc1nc(Nc2ccc(C(F)(F)F)cc2)nc(N2CCNCC2)n1`, for which the IC50 stood at 23 nM in assay [1] and 28 nM in assay [2].

Turning to `N#Cc1nc(Nc2ccc(C(F)(F)F)cc2)nc(NC2CCCCC2)n1`, the IC50 is 102 nM in assay [1] and 34 nM in assay [2].

On to `COc1ccc(Nc2nc(C#N)nc(N3CCNCC3)n2)cc1`, for which the IC50 amounted to 45 nM in assay [4], 17 nM in assay [1], 17 nM in assay [2] and 17 nM in assay [3].

For `Cc1cccc(CNc2nc(C#N)nc(NC3CCCCC3)n2)c1`, the results for the IC50 in assay [1] and in assay [2] were 23 nM and 60 nM, respectively.

Regarding `N#Cc1nc(Nc2ccc([N+](=O)[O-])cc2)nc(N2CCNCC2)n1`, the IC50 in assay [1] was 23 nM; in assay [2], 17 nM; in assay [3] it was 17 nM.

Turning to `COc1ccc(Nc2nc(C#N)nc(NC3CCCCC3)n2)cc1`, the results for the IC50 in assay [1], in assay [2] and in assay [3] were 136 nM, 23 nM and 226 nM, respectively.

For the compound `N#Cc1nc(NC[C@H](O)c2ccccc2)nc(N2CCNCC2)n1`, the concentration for half-maximal inhibition (IC50) in assay [4] was found to be 136 nM; in assay [1], 23 nM; in assay [2], 68 nM; in assay [3], 45 nM.

`N#Cc1nc(NCCc2ccccc2)nc(NC2CCCCC2)n1`: the IC50 in assay [1] turned out to be 23 nM; in assay [2], 80 nM.

On to `N#Cc1nc(Nc2cccc([N+](=O)[O-])c2)nc(NC2CCCCC2)n1`, for which the IC50 is 79 nM in assay [4], 28 nM in assay [1], 17 nM in assay [2] and 23 nM in assay [3].

Turning to `Cc1cccc(CNc2nc(C#N)nc(N3CCNCC3)n2)c1`, the IC50 in assay [4] was determined as 57 nM; in assay [1], 17 nM; in assay [2], 23 nM.

`N#Cc1ccc(Nc2nc(C#N)nc(N3CCNCC3)n2)cc1`: the IC50 came to 57 nM in assay [4], 28 nM in assay [2] and 113 nM in assay [3].

Turning to `N#Cc1ccc(Nc2nc(C#N)nc(NC3CCCCC3)n2)cc1`, the IC50 in assay [1] was 23 nM; in assay [2] it was 67 nM.

As for `N#Cc1nc(Nc2cccc([N+](=O)[O-])c2)nc(N2CCNCC2)n1`, the IC50 came to 34 nM in assay [4], 17 nM in assay [1], 17 nM in assay [2] and 17 nM in assay [3].
